# Data from publication PMC3210410 (Bioorganic & medicinal chemistry letters, 2011).
# Read-outs that look alike come from different tables or passages of the source.
# Key:
# Format in all cases: biochemical
# MMP-13 [1] = molecular target: T1, MMP-13 (Homo sapiens, UniProt P45452); assay: FRET triple-helical peptide; settings: for MMP-13 % Inhibition: 40 μM compound, fTHP-15 substrate, triplicate
# In short: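 Triple-helical fTHP-15 FRET substrate, whose conformation engages protease secondary binding sites (exosites), cleaved by MMP-13 with each test compound at 40 μM. Activity is reported as percent inhibition from triplicate assays.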
# ADAM17/TACE = ADAM17/TACE (Homo sapiens, UniProt P78536); assay: TACE inhibition; settings: data not shown
# MMP-13 [2] = molecular target: T1, MMP-13; assay: Dual inhibition kinetic assays; settings: compound 4 with either compound 1 or 3
# MMP-13 [3] = molecular target: T1, MMP-13; assay: Single inhibitor kinetic assays with MMP-13 and fTHP-15; settings: for mode of inhibition of MMP-13-mediated hydrolysis of the fTHP: Lineweaver-Burk plot, lines crossing on X axis
# MMP-13 [4] = molecular target: T1, MMP-13; assay: RP-HPLC-based secondary screen for artifactual inhibition; settings: data not shown
# In short: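 Checks for fluorescence artifacts in the FRET assay. […] fTHP-15 substrate is analysed by RP-HPLC before and after adding test compound, so fluorescence interference can be separated from true inhibition of MMP-13.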
# ADAM17/TACE, sequence (P78536 215-824): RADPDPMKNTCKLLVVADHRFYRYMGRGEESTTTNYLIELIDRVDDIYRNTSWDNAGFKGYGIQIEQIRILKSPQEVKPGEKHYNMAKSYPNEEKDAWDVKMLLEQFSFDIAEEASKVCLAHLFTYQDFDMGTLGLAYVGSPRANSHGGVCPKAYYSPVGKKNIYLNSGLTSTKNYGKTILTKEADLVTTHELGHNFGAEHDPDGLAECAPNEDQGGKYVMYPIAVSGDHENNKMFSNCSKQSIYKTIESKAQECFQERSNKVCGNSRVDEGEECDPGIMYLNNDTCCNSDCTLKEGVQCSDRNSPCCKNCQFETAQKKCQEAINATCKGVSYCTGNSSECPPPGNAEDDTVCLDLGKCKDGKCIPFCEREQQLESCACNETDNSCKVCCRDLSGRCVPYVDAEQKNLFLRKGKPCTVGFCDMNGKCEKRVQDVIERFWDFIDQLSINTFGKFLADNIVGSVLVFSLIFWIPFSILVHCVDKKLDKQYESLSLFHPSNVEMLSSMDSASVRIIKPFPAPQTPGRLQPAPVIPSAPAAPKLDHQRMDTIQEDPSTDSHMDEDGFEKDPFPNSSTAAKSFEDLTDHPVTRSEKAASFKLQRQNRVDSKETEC
smiles,measurement,setting,value
Oc1nc(SCc2ccc(Cl)cc2)nc2c1CCC2 [Compound 4],inhibition at 40 µM,"MMP-13 [1]; read-out: Inhibition (%) at [inhibitor] = 40 μM, MMP-13",51%
same,inhibition of TACE,ADAM17/TACE,do not inhibit
same,binding relation in dual inhibition kinetics,MMP-13 [2],non-mutually exclusive binding
CCCc1cc(O)nc(SCc2ccc(Cl)cc2)n1 [Compound 9],MMP-13 % Inhibition,MMP-13 [1]; SD <10% (Table 1),inactive
Oc1nc(SCc2ccc(Cl)cc2)nc2ccccc12 [Compound 16],MMP-13 % Inhibition,MMP-13 [1]; SD <10% (Table 1),inactive
Oc1[nH]c(SCc2ccc(Cl)cc2)nc2nncc1-2 [Compound 17],MMP-13 % Inhibition,MMP-13 [1]; SD <10% (Table 1),inactive
O=c1[nH]c(SCc2ccc(Cl)cc2)nc(O)c1Cc1ccccc1 [Compound 18],MMP-13 % Inhibition,MMP-13 [1]; SD <10% (Table 1),inactive
CC(=O)Nc1c(O)nc(SCc2ccc(Cl)cc2)nc1O [Compound 19],MMP-13 % Inhibition,MMP-13 [1]; SD <10% (Table 1),inactive
"Cc1ccc(CSc2nc(O)c3c(n2)CCC3)cc1 [Compound 20, 2-[(4-methylphenyl)methylsulfanyl]-1,5,6,7-tetrahydrocyclopenta[d]pyrimidin-4-one]",inhibition at 40 µM,MMP-13 [1]; read-out: MMP-13 % Inhibition,68.7%
same,mode of inhibition of MMP-13-mediated hydrolysis of the fTHP,MMP-13 [3],non-competitive
same,fold more potent as MMP-13 inhibitor than lead compound 4,MMP-13 [3]; relative to compound 4,approximately 5 fold
same,inhibition in RP-HPLC secondary screen,MMP-13 [4],inhibitors
same,inhibition of TACE,ADAM17/TACE,do not inhibit
"COC(=O)c1ccc(CSc2nc3c(c(=O)[nH]2)CCC3)cc1 [Compound 24, methyl 4-[(4-oxo-1,5,6,7-tetrahydrocyclopenta[d]pyrimidin-2-yl)sulfanylmethyl] benzoate]",inhibition at 40 µM,MMP-13 [1]; read-out: MMP-13 % Inhibition,62.5%
same,mode of inhibition of MMP-13-mediated hydrolysis of the fTHP,MMP-13 [3],non-competitive
same,inhibition in RP-HPLC secondary screen,MMP-13 [4],inhibitors
same,inhibition of TACE,ADAM17/TACE,do not inhibit
O=C(CSc1nc2c(c(=O)[nH]1)CCC2)c1ccccc1 [Compound 30],MMP-13 % Inhibition,MMP-13 [1]; SD <10% (Table 2),inactive
O=c1[nH]c(SCc2coc(-c3cccc(Cl)c3)n2)nc2c1CCC2 [Compound 31],MMP-13 % Inhibition,MMP-13 [1]; SD <10% (Table 2),inactive
Cc1oc(-c2cccc(Cl)c2)cc1CSc1nc2c(c(=O)[nH]1)CCC2 [Compound 32],MMP-13 % Inhibition,MMP-13 [1]; SD <10% (Table 2),Inactive
Cc1cccc(CSc2nc(O)c3c(n2)CCCC3)c1 [Compound 34],MMP-13 % Inhibition,MMP-13 [1]; SD <10% (Table 2),inactive
